Source: ChEMBL document CHEMBL1157379, “Transcriptional response of Candida parapsilosis following exposure to farnesol” (2007)
Active and inactive are the calls of the source. No cut-off for these calls is given here.

How the values were obtained:
Candida parapsilosis [1] = test: Decrease in CGD gene ortholog accession number orf19.3051 expression in Candida parapsilosis CLIB214 at 50 uM after 2 hrs by microarray based transcriptional profiling relative to control; assay type: functional
Method in brief: (§1)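 Cells in YPD at 30°C treated with 50 μM farnesol at 4 h, with a methanol control. RNA harvested 2 h later and kept only if 28S/18S ratio was 1.6–2.2 with no degradation. 25 μg total RNA oligo-dT primed and labeled with Cy3/Cy5-dCTP. Labeled cDNA hybridized about 16 h at 42°C to duplicate-spotted 68-mer oligo arrays. Six individual comparisons analyzed statistically.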

Candida parapsilosis [2] = test: Decrease in CGD gene ortholog accession number orf19.5156 expression in Candida parapsilosis CLIB214 at 50 uM after 2 hrs by microarray based transcriptional profiling relative to control; assay type: functional; method in brief: as §1
Candida parapsilosis [3] = test: Decrease in CGD gene ortholog accession number orf19.6687 expression in Candida parapsilosis CLIB214 at 50 uM after 2 hrs by microarray based transcriptional profiling relative to control; assay type: functional
Method in brief: (§2)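 Strain CLIB214 grown overnight in YPD at 30°C, diluted to A600 0.2 in fresh YPD at 30°C. After 4 h (A600 0.8), farnesol (40 mM methanol stock) added to 50 μM final, or an equal methanol volume as control; cells harvested 2 h later. RNA was accepted only with a 28S/18S ratio of 1.6–2.2. Cy3/Cy5-dCTP-labelled cDNA was made from 25 μg total RNA. Hybridisation was to duplicate-spotted 68-mer oligo arrays (3,849 genes) at 42°C for about 16 h. Six individual comparisons.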

Candida parapsilosis [4] = test: Increase in CGD gene ortholog accession number orf19.1953 expression in Candida parapsilosis CLIB214 at 50 uM after 2 hrs by microarray based transcriptional profiling relative to control; assay type: functional; method in brief: as §2
Candida parapsilosis [5] = test: Increase in PLB3 gene expression in Candida parapsilosis CLIB214 at 50 uM after 2 hrs by microarray based transcriptional profiling relative to control; assay type: functional
Method in brief: (§3)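 Strain grown overnight in YPD at 30°C, diluted to A600 0.2 in YPD at 30°C; farnesol (40 mM methanol stock) added at 4 h (A600 0.8), final 50 μM; methanol-only control. Cells collected 2 h later for RNA. Labelled cDNA from 25 μg total RNA (Cy3/Cy5-dCTP) hybridized to 68-mer oligo arrays at 42°C ~16 h; six individual comparisons analysed statistically.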

Candida parapsilosis [6] = test: Increase in GAR1 gene expression in Candida parapsilosis CLIB214 at 50 uM after 2 hrs by microarray based transcriptional profiling relative to control; assay type: functional; method in brief: as §3
Candida parapsilosis [7] = test: Decrease in CGD gene ortholog accession number orf19.4253 expression in Candida parapsilosis CLIB214 at 50 uM after 2 hrs by microarray based transcriptional profiling relative to control; assay type: functional; method in brief: as §1
Candida parapsilosis [8] = test: Decrease in CGD gene ortholog accession number orf19.2697 expression in Candida parapsilosis CLIB214 at 50 uM after 2 hrs by microarray based transcriptional profiling relative to control; assay type: functional; method in brief: as §1
Candida parapsilosis [9] = test: Reduction in ERG1 gene expression in Candida parapsilosis CLIB214 by RT-PCR; assay type: functional, organism-based
Method in brief: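 Cultures in YPD at 30°C, diluted to A600 0.2; 50 μM farnesol (final) or methanol added at 4 h, RNA harvested 2 h later. RT-PCR: 95°C hot start 1 min 30 s, then 26 cycles (95°C 40 s, 55°C 2 min, 72°C 3 min), final 72°C 5 min; each gene signal normalized to ACT1.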

Candida parapsilosis [10] = test: Increase in TEF1 gene expression in Candida parapsilosis CLIB214 at 50 uM after 2 hrs by microarray based transcriptional profiling relative to control; assay type: functional; method in brief: as §3
Candida parapsilosis [11] = test: Increase in CGD gene ortholog accession number orf19.966 expression in Candida parapsilosis CLIB214 at 50 uM after 2 hrs by microarray based transcriptional profiling relative to control; assay type: functional; method in brief: as §3
Candida parapsilosis [12] = test: Increase in CGD gene ortholog accession number orf19.6117 expression in Candida parapsilosis CLIB214 at 50 uM after 2 hrs by microarray based transcriptional profiling relative to control; assay type: functional; method in brief: as §2
Candida parapsilosis [13] = test: Decrease in CGD gene ortholog accession number orf19.5212 expression in Candida parapsilosis CLIB214 at 50 uM after 2 hrs by microarray based transcriptional profiling relative to control; assay type: functional; method in brief: as §1
Candida parapsilosis [14] = test: Decrease in CGD gene ortholog accession number orf19.5683 expression in Candida parapsilosis CLIB214 at 50 uM after 2 hrs by microarray based transcriptional profiling relative to control; assay type: functional; method in brief: as §1
Candida parapsilosis [15] = test: Cell cycle arrest in Candida parapsilosis CLIB214 assessed as accumulation at G2/M phase at 50 uM added 4 hrs after […] growth; assay type: functional, organism-based
Method in brief: (§4)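 YPD culture diluted to A600 0.2 at 30°C. Farnesol added to 50 μM after 4 h. Budding cells scored by microscopy: unbudded as G1, small budded as S, large budded as G2/M. Compared with methanol controls.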

Candida parapsilosis [16] = test: Antifungal activity against Candida parapsilosis CLIB214 assessed as growth inhibition at 50 uM after 4 hrs; assay type: functional; conditions: CLIB214, 4 h
Method in brief: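 C. parapsilosis CLIB214 grown overnight in YPD at 30°C, diluted to A600 0.2 in fresh YPD, grown 4 h (A600 0.8), then farnesol added at final 10, 20, 50 or 100 μM from a 40 mM methanol stock. Methanol-only controls. Growth followed by A600 or by cell counting with a particle counter.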

Candida parapsilosis [17] = test: Decrease in ARG11 gene expression in Candida parapsilosis CLIB214 at 50 uM after 2 hrs by microarray based transcriptional profiling relative to control; assay type: functional; method in brief: as §1
Candida parapsilosis [18] = test: Increase in ERG7 gene expression in Candida parapsilosis CLIB214 at 50 uM after 2 hrs by microarray based transcriptional profiling relative to control; assay type: functional; method in brief: as §3
Candida parapsilosis [19] = test: Decrease in GenBank accession number XP_457879.1 expression in Candida parapsilosis CLIB214 at 50 uM after 2 hrs by microarray based transcriptional profiling relative to control; assay type: functional; method in brief: as §2
Candida parapsilosis [20] = test: Decrease in SOL1 gene expression in Candida parapsilosis CLIB214 at 50 uM after 2 hrs by microarray based transcriptional profiling relative to control; assay type: functional; method in brief: as §2
Candida parapsilosis [21] = test: Increase in PXP2 gene expression in Candida parapsilosis CLIB214 at 50 uM after 2 hrs by microarray based transcriptional profiling relative to control; assay type: functional; method in brief: as §3
Candida parapsilosis [22] = test: Decrease in CGD gene ortholog accession number orf19.5022 expression in Candida parapsilosis CLIB214 at 50 uM after 2 hrs by microarray based transcriptional profiling relative to control; assay type: functional; method in brief: as §1
Candida parapsilosis [23] = test: Cell cycle arrest in Candida parapsilosis CLIB214 assessed as accumulation at S phase at 50 uM added 4 hrs after […] growth; assay type: functional, organism-based; method in brief: as §4
Candida parapsilosis [24] = test: Increase in CGD gene ortholog accession number orf19.5963 expression in Candida parapsilosis CLIB214 at 50 uM after 2 hrs by microarray based transcriptional profiling relative to control; assay type: functional; method in brief: as §2
Candida parapsilosis [25] = test: Decrease in CGD gene ortholog accession number orf19.2366 expression in Candida parapsilosis CLIB214 at 50 uM after 2 hrs by microarray based transcriptional profiling relative to control; assay type: functional; method in brief: as §1

For `CC(C)=CCC/C(C)=C/CC/C(C)=C/CO` [FARNESOL], the “fold change (FC)” value (Candida parapsilosis [1]) was 1.67, the “fold change (FC)” value (Candida parapsilosis [2]) was 2.02 and the “fold change (FC)” value (Candida parapsilosis [3]) was 2.26. The “fold change (FC)” value (Candida parapsilosis [4]) was 1.77, the “fold change (FC)” value (Candida parapsilosis [5]) was 1.66 and the “fold change (FC)” value (Candida parapsilosis [6]) was 2.89. For the same molecule, the “fold change (FC)” value (Candida parapsilosis [7]) was 1.63, the “fold change (FC)” value (Candida parapsilosis [8]) was 1.81 and the Activity (Candida parapsilosis [9]) was “Active”. The “fold change (FC)” value (Candida parapsilosis [10]) was 1.61, the “fold change (FC)” value (Candida parapsilosis [11]) was 1.6 and the “fold change (FC)” value (Candida parapsilosis [12]) was 1.6. The “fold change (FC)” value (Candida parapsilosis [13]) was 2.33, the “fold change (FC)” value (Candida parapsilosis [14]) was 1.51 and the Activity (Candida parapsilosis [15]) was “Active”. The inhibition at 50 µM (Candida parapsilosis [16]) was 25.5%, the “fold change (FC)” value (Candida parapsilosis [17]) was 1.56 and the “fold change (FC)” value (Candida parapsilosis [18]) was 1.68. For the same molecule, the “fold change (FC)” value (Candida parapsilosis [19]) was 1.71, the “fold change (FC)” value (Candida parapsilosis [20]) was 1.54 and the “fold change (FC)” value (Candida parapsilosis [21]) was 2.04. For the same molecule, the “fold change (FC)” value (Candida parapsilosis [22]) was 1.85, the Activity (Candida parapsilosis [23]) was “Active” and the “fold change (FC)” value (Candida parapsilosis [24]) was 1.68. For the same molecule, the “fold change (FC)” value (Candida parapsilosis [25]) was 3.21.
